Results published in ChEMBL document CHEMBL1212828, “Synthesis and biological evaluation of novel pyrazole compounds” (Bioorg Med Chem, 2010).
Calls of active or inactive are those of the source. The rule behind the calls is not given here.

Assays:
Rattus norvegicus [1] = experiment: Antiinflammatory activity in Wistar albino rat assessed as inhibition of turpentine oil-induced granuloma at 20 mg/kg, po qd for 7 days post turpentine oil challenge measured on day 8; format: functional
Summary of the method: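 In ether-anaesthetized male Wistar rats (five per group) a dorsal subcutaneous pouch is formed with 2 mL air, then 0.5 mL turpentine oil is injected. Oral dosing at 20 mg/kg starts 1 h before turpentine and continues 7 days. On day 8 the exudate is drawn by syringe and its volume recorded; % inhibition = (Vcontrol − Vtreated)/Vcontrol × 100.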

THP-1 [2] = experiment: Antiinflammatory activity in human THP1 cells assessed as reduction in LPS and IFN-gamma-induced MCP level after 24 hrs; format: functional, cell-based
Summary of the method: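 THP-1 cells (5 × 10^5 cells/mL, DMEM-F12 with 5% FBS) pretreated 15 min with compound or DMSO vehicle, then stimulated with 0.5 µg/mL LPS plus 150 U/mL IFN-γ. After 24 h, MCP-1 in cell-free medium measured by ELISA. IC50 estimated from concentration–response; randomized block ANOVA.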

THP-1 [3] = experiment: Neuroprotective activity against LPS and IFN-gamma-stimulated neurotoxin production in human THP1 cell assessed as inhibition of THP1 cell secretion-induced toxicity to human SH-SY5Y cells after 72 hrs by MTT assay; format: functional, cell-based; details: for IC50: THP-1, 72 h
Summary of the method: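 THP-1 cells pretreated 15 min with compound, then stimulated with LPS (0.5 µg/mL) plus IFN-γ (150 U/mL) for 24 h. Cell-free supernatant transferred to SH-SY5Y cells plated 24 h earlier (2 × 10^5 cells/mL). After 72 h, SH-SY5Y viability read by MTT (0.5 mg/mL, 1 h, 37 °C, OD570) or by LDH release (OD490, relative to Triton X-100 lysis). IC50 estimated.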

[4] = target: T1, Prostaglandin G/H synthase 2 (Homo sapiens) (UniProt P35354); experiment: Inhibition of human COX2 at 100 uM
T1 sequence (whole entry): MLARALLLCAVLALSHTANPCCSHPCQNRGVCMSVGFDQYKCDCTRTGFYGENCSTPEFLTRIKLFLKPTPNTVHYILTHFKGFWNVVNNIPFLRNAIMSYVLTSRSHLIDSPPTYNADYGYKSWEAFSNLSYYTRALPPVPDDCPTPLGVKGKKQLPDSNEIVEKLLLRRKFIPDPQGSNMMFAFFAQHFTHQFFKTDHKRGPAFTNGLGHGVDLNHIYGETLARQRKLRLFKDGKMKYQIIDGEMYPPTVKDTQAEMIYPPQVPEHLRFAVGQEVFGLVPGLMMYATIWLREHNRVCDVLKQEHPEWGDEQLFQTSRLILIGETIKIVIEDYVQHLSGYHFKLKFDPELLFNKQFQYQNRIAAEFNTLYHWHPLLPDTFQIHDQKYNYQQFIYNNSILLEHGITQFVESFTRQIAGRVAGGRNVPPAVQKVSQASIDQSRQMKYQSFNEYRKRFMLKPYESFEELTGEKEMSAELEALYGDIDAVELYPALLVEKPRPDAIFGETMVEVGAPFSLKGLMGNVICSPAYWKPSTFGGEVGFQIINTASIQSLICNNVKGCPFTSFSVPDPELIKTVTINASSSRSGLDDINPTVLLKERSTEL
Summary of the method: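 Screening kit with ovine COX-1 and human recombinant COX-2, run per manufacturer's protocol; percent inhibition of prostaglandin production measured for each isoform.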

SH-SY5Y = experiment: Neuroprotective activity in human SH-SY5Y cells; format: functional, cell-based
Summary of the method: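 SH-SY5Y cells seeded at 2 × 10^5/mL in DMEM-F12 with 5% FBS; after 24 h medium replaced by supernatant of THP-1 cells stimulated 24 h with LPS + IFN-γ, or by medium containing 250 µM H2O2, with compound added at transfer. Cell death measured by LDH assay 72 h later; five independent experiments; randomized block ANOVA.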

Rattus norvegicus [5] = experiment: Antiinflammatory activity in Wistar albino rat assessed as inhibition of formalin-induced paw edema at 20 mg/kg, po administered 1 hr prior to formalin challenge measured after 1 hr relative to control; format: functional
Summary of the method: (§1)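 Male Wistar rats, 180–200 g, groups of five; single oral dose 1 h before 2% formalin (0.1 mL) into subplantar left hind paw under light ether anaesthesia. Paw volume read by water plethysmometer at baseline and 1, 2, 3, 4 h; % inhibition = control (Vt−Vo) minus treated (Vt−Vo), over control, ×100. Means ± SEM; ANOVA with Student–Newman–Keuls.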

Rattus norvegicus [6] = experiment: Antiinflammatory activity in Wistar albino rat assessed as inhibition of formalin-induced paw edema at 20 mg/kg, po administered 1 hr prior to formalin challenge measured after 3 hrs relative to control; format: functional; summary of the method: as §1
Rattus norvegicus [7] = experiment: Antiinflammatory activity in Wistar albino rat assessed as inhibition of formalin-induced paw edema at 20 mg/kg, po administered 1 hr prior to formalin challenge measured after 4 hrs relative to control; format: functional; summary of the method: as §1
Rattus norvegicus [8] = experiment: Antiinflammatory activity in Wistar albino rat sub-acute inflammatory model assessed as inhibition of formalin-induced paw edema at 20 mg/kg, po administered 1 hr prior to formalin challenge measured on day 1 relative to control; format: functional
Summary of the method: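 Male Wistar rats, 180–200 g, five per group, dosed orally 20 mg/kg daily for 7 consecutive days. Formalin (2%, 0.1 mL) injected subplantar into left hind paw under light ether 1 h after dosing, repeated on day 3. Paw volume measured plethysmographically on days 1 and 8; inhibition expressed relative to untreated controls.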

Rattus norvegicus [9] = experiment: Antiinflammatory activity in po dosed Wistar albino rat assessed as inhibition of formalin-induced paw edema after 3 hrs relative to control; format: functional
[10] = Acute toxicity in Wistar albino rat after 24 hrs; format: organism-based; details: in vivo, read-out: ALD50
Summary of the method: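 Male Wistar albino rats (180–200 g), fasted 24 h, groups of five; compound given orally in graded doses of 0.1–3.0 g/kg. Mortality recorded at each dose after 24 h to estimate approximate acute lethal dose (ALD50).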

THP-1 [11] = experiment: Cytotoxicity against human THP1 cells assessed as reduction in cell viability; format: cell-based
Summary of the method: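 THP-1 cells in DMEM-F12 with 5% FBS, 24-well plates, pretreated 15 min with compound or DMSO vehicle, then stimulated with LPS 0.5 µg/mL plus IFN-γ 150 U/mL for 24 h. Death read as supernatant LDH (iodonitrotetrazolium formazan, 490 nm, fraction of Triton X-100 lysate); survival by MTT; MCP-1 by ELISA. Concentration effects by randomized block ANOVA; 8–11 independent experiments.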

| Structure (SMILES) | inhibition in vivo at 20 mg/kg (Rattus norvegicus [1]) [%] | IC50 (THP-1 [2]; Homo sapiens, THP-1, 24 h, read-out: IC50) [µM] | IC50 (THP-1 [3]) [µM] | inhibition [4] [%] | Activity (SH-SY5Y) | inhibition in vivo at 20 mg/kg (Rattus norvegicus [5]) [%] | inhibition in vivo at 20 mg/kg (Rattus norvegicus [6]) [%] | inhibition in vivo at 20 mg/kg (Rattus norvegicus [7]) [%] | inhibition in vivo at 20 mg/kg (Rattus norvegicus [8]) [%] | ED50 (Rattus norvegicus [9]) [mg/kg] | LD50 at 24 h [10] [mg/kg] | EC50 (THP-1 [11]) [µM] | IC50 (THP-1 [2]) [µM] | Activity (THP-1 [3]) |
| --- | --- | --- | --- | --- | --- | --- | --- | --- | --- | --- | --- | --- | --- | --- |
| CC(NC(=O)C(=O)Nc1c(C#N)cnn1-c1ccccc1)c1ccccc1 (stereo not given) | 51 | 150 | 6 | 33.8 | inactive | 50 | 46 | 50 | 39 | 19.6 | > 300 | 500 | – | – |
| N#Cc1cnn(-c2ccccc2)c1NC(=O)C(=O)Nc1c(C#N)cnn1-c1ccccc1 | 48 | – | 10 | 14 | Active | 44 | 50 | 58 | 43 | 17.5 | > 300 | 100 | 250 | Dose-dependent effect |
